KCNQ1 inh = inhibitors of human KCNQ1 channel, primary screen, cell-based, thallium flux, high-throughput; Potassium voltage-gated channel subfamily KQT member 1 (Homo sapiens), P51787; CHO-K1 KCNQ1, FluxOR thallium flux fluorescence; active compounds read high; B-score at 10 µM; 310,000 tested, 1.3% active; AID 2642, 2010;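 active means compounds whose thallium flux B-score, printed positive for inhibition, exceeds three library SD while starting fluorescence stays within three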;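 further: channel opened by potassium depolarization with thallium stimulus after 20 min compound exposure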
KCNK9 block = KCNK9 potassium channel inhibitors, primary screen, HEK293 cells, thallium flux | FluxOR thallium flux fluorescence; active compounds read low | B-score at 10 µM | 310,000 tested, 1.2% active;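 active means ratio B-score over 3 SD below the library mean, with starting fluorescence within 5 SD of its mean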;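 further: negative B-score means less thallium flux so channel inhibition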
KCNK3 inh = human KCNK3 channel inhibitors, primary screen, CHO cells, FluxOR thallium flux, B-score; Potassium channel subfamily K member 3 (Homo sapiens), O14649; FluxOR fluorescence; active compounds read low; B-score at 10 µM; 340,000 tested, 0.84% active; AID 602410, 2012;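 active means B-score under library mean minus 4 SD, starting fluorescence ratio at most library mean plus 5 SD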;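 further: more negative B-score means stronger inhibition of thallium flux through KCNK3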
Target sequence (O14649 whole entry, looked up): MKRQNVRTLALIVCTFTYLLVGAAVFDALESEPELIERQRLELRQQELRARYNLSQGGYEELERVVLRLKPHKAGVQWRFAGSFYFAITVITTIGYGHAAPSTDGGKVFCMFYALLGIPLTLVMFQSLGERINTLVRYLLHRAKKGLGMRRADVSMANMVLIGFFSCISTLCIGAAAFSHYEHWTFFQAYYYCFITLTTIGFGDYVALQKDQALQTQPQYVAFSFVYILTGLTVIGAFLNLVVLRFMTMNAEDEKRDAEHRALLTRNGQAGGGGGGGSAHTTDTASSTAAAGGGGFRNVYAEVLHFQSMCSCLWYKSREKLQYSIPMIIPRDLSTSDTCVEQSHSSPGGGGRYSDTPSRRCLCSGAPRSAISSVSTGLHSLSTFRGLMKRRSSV
KCNQ1 pot = potentiators or activators of KCNQ1 channel, primary screen, cell-based, thallium flux, high-throughput; 310,000 tested, 0.35% active; B-score at 10 µM; CHO-K1 KCNQ1, thallium flux FluxOR fluorescence; active compounds read high; Potassium voltage-gated channel subfamily KQT member 1 (Homo sapiens), P51787;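 active means fluorescence ratio B-score, a plate-corrected score, at least three library SD, with initial intensity B-score within 5 SD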
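Assay system: CHO-K1 cells stably expressing KCNQ1. Medium: assay buffer for compound exposure, DMSO matched across wells. Timing: 37 °C overnight plating, 90-min dark dye load, 20-min compound pretreatment. Signal: kinetic FluxOR fluorescence, 10 s baseline plus 110 s post-stimulus.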
hERG protect = hERG rescue from dofetilide block, primary screen, cell-based, CHO-hERG, FluxOR thallium flux, dofetilide IC70; Voltage-gated inwardly rectifying potassium channel KCNH2 (Homo sapiens), Q12809; dofetilide IC70 present; 310,000 tested, 0.51% active; activation (rescue from dofetilide block), less the hit threshold, % at 10 µM;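 active means activation above the mean of controls blocked by dofetilide plus 5 SD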;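 further: thallium influx through hERG after potassium depolarization seen as dye fluorescence rise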
Kir21 block = inhibitors of mouse Kir2.1 inward-rectifier potassium channel; B-score at 10 µM; 310,000 tested, 0.85% active; Inward rectifier potassium channel 2 (Mus musculus), P35561; HEK293-Kir2.1, FluxOR thallium flux fluorescence; active compounds read low; AID 1672, 2009;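 active means fluorescence ratio B-score at or below minus 3 SD of library scores, with starting-brightness B-score within 2 SD, cut at about -4.2 in these data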;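 further: channel flux triggered by added potassium and thallium sulfate stimulus; B-score of peak minus minimum fluorescence over baseline after thallium stimulus; more negative B-score means stronger Kir2.1 block with less thallium influx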
KCNQ1 block val = KCNQ1 potassium channel inhibitors, confirmation, cell-based, Tl flux, duplicate; shares compounds with KCNQ1 inh; KCNQ1 cell line, FluxOR thallium flux fluorescence; inhibition, % at 10 µM; 1,600 tested, 93% active; AID 588353, 2011;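 active means primary screen active, with duplicate mean exceeding buffer control mean plus 3 SD of buffer wells, cut at about 28% in these data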
CHO KCNQ1 ctr = thallium flux effects in parental CHO cells, counter-screen for KCNQ1 inhibitor project, cell-based, Tl flux | AID 588366, 2011 | parental CHO-K1, FluxOR thallium flux fluorescence ratio; active compounds read low; zero means no signal rise above baseline | fluorescence ratio (Tl flux) at 10 µM | shares compounds with KCNQ1 inh | 1,600 tested, 21% active;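 active means mean of duplicate thallium-flux fluorescence ratios in parental host cells more than 5 SD below the buffer control mean, cut at about 0.38 in these data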;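 further: ratio is peak minus minimum fluorescence divided by baseline fluorescence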
KCNQ1 APC inh = KCNQ1 channel inhibitors, confirmation, orthogonal assay, cell-based, automated electrophysiology; 490 tested, 20% active; shares compounds with KCNQ1 inh; calls only at 10 µM; AID 624120, 2012; KCNQ1-CHO cells, automated patch clamp current;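 active means KCNQ1 current drop exceeding 3 SD of negative control wells, seen in both duplicate runs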;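 further: steady state current during a 2 s step from -80 to +40 mV; negative values mean current inhibition and positive values mean potentiation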
KCNQ2 inh = KCNQ2 channel inhibition, selectivity assay for KCNQ1 inhibitor project, cell-based; shares compounds with KCNQ1 inh; KCNQ2 cells, FluxOR thallium flux fluorescence; inhibition, % at 10 µM; 1,600 tested, 71% active; AID 651746, 2012;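 active means mean percent inhibition of the KCNQ2 thallium signal more than 5 SD above the buffer-only control wells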;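 further: KCNQ2 expressed in CHO cells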
KCNQ1 KCNE1 spec = KCNQ1/KCNE1 channel inhibition, selectivity assay for KCNQ1 inhibitor project, CHO-K1 cells, thallium flux, FluxOR; shares compounds with KCNQ1 inh; FluxOR thallium flux fluorescence; inhibition, % at 10 µM; 1,600 tested, 77% active;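 active means mean percent inhibition of duplicate wells above the buffer-only control mean plus 3 SD of those controls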
Numbers stand for hits; – = inactive; · = no result shown. Only some compounds are listed: those with a hit (about 3.8% of all), similar ones and a draw of the others.

SMILES | KCNQ1 inh | KCNK9 block | KCNK3 inh | KCNQ1 pot | hERG protect | Kir21 block | KCNQ1 block val | CHO KCNQ1 ctr | KCNQ2 inh | KCNQ1 KCNE1 spec | others
Cc1cc(C)cc(NC(=O)NCc2c(-c3ccccc3)noc2C)c1 | – | – | – | – | – | – | · | · | · | ·
Fc1ccc(NC(=S)NCc2cccs2)cc1 | 6 | – | – | – | – | – | – | – | – | 47.5%
CCN(CC(=O)Nc1c(F)cccc1F)C(=O)c1ccc(N2C(=O)c3ccccc3C2=O)cc1 | – | – | – | – | – | – | · | · | · | ·
Cc1ccccc1CSCCNC(=S)Nc1ccccc1 | 8 | – | – | – | – | – | 62 | – | 82% | 72%
CCOc1cc(S(=O)(=O)NCc2ccncc2)ccc1Cl | 8 | – | – | – | – | – | 74 | – | – | 36%
COc1ccc(C2(C(=O)NCCc3ccccc3)CCCC2)cc1 | – | – | – | – | – | – | · | · | · | ·
Cc1cccc(C)c1OCC(=O)Nc1cccc(-c2nnc(-c3ccccc3)o2)c1 | – | – | – | – | – | – | · | · | · | ·
CC(=O)c1sc2nc(-c3cccs3)ccc2c1N | – | – | – | – | – | – | · | · | · | ·
CCOC(=O)c1cc(-c2ccccc2)sc1NC(=O)CC(C)C | 6 | – | – | – | – | – | 100 | 0.35 | 127% | 116%
O=C(OC1CCOC1=O)c1cc(S(=O)(=O)N2CCOCC2)c(Cl)cc1Cl (centres undefined) | · | · | – | · | · | · | · | · | · | ·
COc1ccc(CNCCS(=O)(=O)NCc2ccccc2)cc1 | · | · | – | · | · | · | · | · | · | ·
Cc1cc(C)c(S(=O)(=O)n2ccc3ccccc32)c(C)c1 | 9 | – | – | – | – | – | 106 | 0.38 | 116% | 142%
COc1ccc(-c2nc3cc(C)ccn3c2NCc2ccc3c(c2)OCO3)cc1 | 7 | – | – | – | – | – | 98 | – | 89% | 136% | KCNQ1 APC inh=–
O=C(Nc1ccccc1)Nc1cc(Cl)cc(Cl)c1 | 10 | – | – | – | – | – | 28.5 | – | 77.7% | –
Cc1cc(C)nc(NS(=O)(=O)c2ccc(NC(=O)c3ccc(O)cc3O)cc2)n1 | – | – | – | – | – | – | · | · | · | ·
COc1ccc(NC(=S)Nc2cccc(Cl)c2)cc1OC | 13 | – | – | – | – | – | 32.5 | – | – | –
Cc1nc(Nc2cc(F)ccc2C)c2nnn(Cc3ccccc3)c2n1 | – | – | – | – | – | – | · | · | · | ·
O=C1CCC(C(=O)N2CCCCCC2)CN1CCc1ccc(Cl)cc1 (centres undefined) | – | – | – | – | – | – | · | · | · | ·
